We go through eleven compounds from ChEMBL document CHEMBL5108074 (J Med Chem, 2022).

≈ marks a conversion by molar mass, not a printed value.

Data set [1] can be described thus: Thermodynamic solubility of the compound in FaSSIF at 1 mg/ml at pH 6.5 measured after 4 hrs. Format: physicochemical. The essentials:
(§1)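 Compound (nominal 1 or 100 mg/mL as free base) added to biorelevant medium preheated to 37 °C: FaSSGF at pH 1.6 or FaSSIF at pH 6.5. Vortexed, then shaken 4 h at 37 °C (~500 rpm). Centrifuged at 15000g for 10 min at 37 °C. Supernatant diluted and quantified against calibration standards. Crystalline material used where stated.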

The next data set deals with Plasma kallikrein (Homo sapiens, UniProt P03952). Put plainly: Inhibition of human plasma kallikrein using H-D-Pro-Phe-Arg-AFC as flurogenic substrate preincubated for 5 mins followed by substrate addition by fluorometer analysis. Format: cell-free.
Data set [2] is described as follows: Kinetic solubility of the compound in aqueous assay buffer at pH 7.7.
A short description of data set [3]: Clearance in Sprague-Dawley rat assessed as liver blood flow at 1 mg/kg, iv measured upto 24 hrs by LC-MS analysis. It is filed as ADME, organism-based. The note with it: in vivo. Summed up: (§2)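 Male Sprague-Dawley rats, two per route, single dose. IV: 1 mg/kg given as 1 mL/kg of a nominal 1 mg/mL formulation in vehicle. PO: 10 mg/kg given as 5 mL/kg of a 2 mg/mL formulation. PK parameters from noncompartmental analysis. Clearance expressed relative to rat liver blood flow of 80 mL/min/kg.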

Data set [4] in a line: Thermodynamic solubility of the compound in FaSSGF at 1 mg/ml at pH 1.6 measured after 4 hrs. Format: physicochemical. The settings on record: FaSSGF, pH 1.6, read-out: Therm_solubility. Summed up: as §1
Data set [5] in a line: Metabolic stability in human liver microsomes assessed as intrinsic clearance per mg of protein measured upto 60 mins in presence of NADPH regenerating system by LC-MS/MS analysis. The settings on record: for microsomal intrinsic clearance: microsomes, 1 h. It is filed as ADME, Microsome. (In general: Liver microsomes are vesicles of endoplasmic reticulum, rich in cytochrome P450 enzymes.)

Data set [6] is described as follows: Clearance in Sprague-Dawley rat blood at 1 mg/kg, iv measured upto 24 hrs by LC-MS analysis. It is filed as ADME, organism-based. The note with it: whole blood. The essentials:
as §2

Data set [7] can be described thus: Half life in Sprague-Dawley rat at 10 mg/kg, po and 1 mg/kg, iv measured upto 24 hrs by LC-MS analysis. The note with it: in vivo. It is filed as ADME, organism-based. Summed up:
as §2

The nature of data set [8]: Apparent permeability of the compound across apical side to basolateral side in human Caco-2 cells incubated for 1 hr by LC-MS/MS analysis. The note with it: for Papp: caco-2, 1 h. In general terms: Caco-2 monolayers are a common model of the intestinal barrier.
A short description of data set [9]: Oral bioavailability in Sprague-Dawley rat at 10 mg/kg measured upto 24 hrs by LC-MS analysis. Format: ADME, organism-based. The settings on record: in vivo. The essentials:
as §2

Data set [10] can be described thus: Kinetic solubility of the compound in 0.1N HCl.

Sequence of Plasma kallikrein (P03952 20-390 limits assumed): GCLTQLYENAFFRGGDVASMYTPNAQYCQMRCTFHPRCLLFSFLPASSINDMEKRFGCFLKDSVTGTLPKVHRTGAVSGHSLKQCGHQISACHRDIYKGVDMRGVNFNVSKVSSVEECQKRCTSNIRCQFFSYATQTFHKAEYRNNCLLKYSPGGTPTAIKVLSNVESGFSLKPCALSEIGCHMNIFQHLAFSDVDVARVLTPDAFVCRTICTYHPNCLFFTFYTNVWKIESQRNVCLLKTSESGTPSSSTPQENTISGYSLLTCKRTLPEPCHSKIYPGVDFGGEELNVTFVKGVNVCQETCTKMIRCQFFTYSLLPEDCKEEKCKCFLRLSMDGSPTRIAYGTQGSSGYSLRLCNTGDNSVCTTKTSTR
Sequence of Plasma kallikrein (P03952 391-638 limits assumed): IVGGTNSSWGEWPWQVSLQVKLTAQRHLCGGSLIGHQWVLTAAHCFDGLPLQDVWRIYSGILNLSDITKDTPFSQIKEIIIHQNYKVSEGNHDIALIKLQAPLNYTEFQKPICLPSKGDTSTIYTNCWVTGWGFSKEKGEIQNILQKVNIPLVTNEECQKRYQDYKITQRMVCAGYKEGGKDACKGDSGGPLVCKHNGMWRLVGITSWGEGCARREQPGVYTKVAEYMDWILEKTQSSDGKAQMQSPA

On to `COCc1nn(Cc2ccc(Cn3ccccc3=O)cc2)cc1C(=O)NCc1c(C#N)ccc(OC)c1F`, for which the solubility thermodynamic at 4 h in data set [1] (FaSSIF, pH 6.5, read-out: Therm_solubility) amounted to 0.031 mg/mL (≈ 60.1 µM); in [4], 0.021 mg/mL (≈ 40.7 µM). Further, the IC50 (as a rule, the point on the concentration scale where inhibition reaches its midpoint) on Plasma kallikrein turned out to be 1 nM. Also, the solubility (kinetic) in data set [2] and in [10] was over 0.12 mg/mL throughout. Besides, the LBF in data set [3] came to 35%. For the same compound, in data set [5], the microsomal intrinsic clearance came out at 58 µL/min. Also, the clearance (as a rule, the volume of plasma or blood freed of the substance per unit of time) in [6] worked out at 1.66 L/h/kg. The compound also registered a t1/2 in [7] of 1.1 h. The Papp in data set [8] is 14 10^-6 cm/s. The compound also displayed a F in [9] of 20%.
For `COCc1nn(Cc2ccc(Cn3ccccc3=O)cc2)cc1C(=O)NCc1cc(OC)ccc1F`, the solubility (kinetic) in data set [2] and in [10] was over 0.12 mg/mL each time.
In data set [1] (simulated gi fluid, pH 6.5, 4 h), `COCc1nn(Cc2ccc(Cn3ccccc3=O)cc2)cc1C(=O)NCc1nccc(OC)c1C` showed a Therm_solubility of 0.11 mg/mL. This compound also yielded a half-maximal inhibitory concentration (IC50) at Plasma kallikrein of 4.1 nM. For the same compound, the LBF in data set [3] worked out at 44%. For the same compound, the solubility thermodynamic at 4 h in [4] was found to be 0.97 mg/mL (≈ 1990 µM). Moreover, the clearance in data set [6] was 2.1 L/h/kg. In addition, in data set [7], the t1/2 was found to be 1 h. Moreover, the F in data set [9] stood at 31%.
Regarding `COCc1nn(Cc2ccc(Cn3ccccc3=O)cc2)cc1C(=O)NCc1c(Cl)ccc(OC)c1F`, the solubility (kinetic) in [2] and in data set [10] was over 0.12 mg/mL throughout. Further, in data set [5], the microsomal intrinsic clearance was found to be 120 µL/min.
As for `COCc1nn(Cc2ccc(Cn3ccccc3=O)cc2)cc1C(=O)NCc1cccc(OC)c1F`, the midpoint of inhibition against Plasma kallikrein, the IC50, lay at 17 nM. Also, the solubility (kinetic) in [2] and in [10] was over 0.12 mg/mL in each case. Besides, the microsomal intrinsic clearance in [5] was found to be 45 µL/min. Moreover, the Papp in [8] is listed as 25 10^-6 cm/s.
Take `COc1cccc(CNC(=O)c2cn(Cc3ccc(Cn4ccccc4=O)cc3)nc2C2CC2)c1F`: the kinetic solubility (commonly solubility judged after dilution from a stock solution rather than from solid) in [2] was 0.058 mg/mL (≈ 119 µM); in data set [10] it was over 0.11 mg/mL. Further, the microsomal intrinsic clearance in data set [5] was found to be 170 µL/min.
Consider `Nc1cccc2cc(CNC(=O)c3cnn(Cc4ccc(Cn5ccccc5=O)cc4)c3)ccc12`, for which the microsomal CLint in data set [5] (liver microsomes, read-out: CLH) worked out at 37 µL/min/mg. Moreover, in [8] (Caco-2), the Papp A→B (commonly how fast a substance crosses the layer from the apical side) at 1 h is 20 nm/s.
In the case of `COCc1nn(Cc2ccc(Cn3ccccc3=O)cc2)cc1C(=O)NCc1cccc(O)c1F`, the kinetic solubility in [2] and in [10] was over 0.12 mg/mL each time.
The compound `COc1ccc(F)c(CNC(=O)c2cn(Cc3ccc(Cn4ccccc4=O)cc3)nc2CN(C)C)c1F` showed an IC50 against Plasma kallikrein of 6.3 nM. In addition, the microsomal intrinsic clearance in [5] worked out at 280 µL/min. In addition, in [8], the Papp was 14 10^-6 cm/s.
Turning to `CCc1cccc(CNC(=O)c2cn(Cc3ccc(Cn4ccccc4=O)cc3)nc2COC)c1F`, the kinetic solubility in [2] is over 0.12 mg/mL; in data set [10] it was 0.029 mg/mL (≈ 59.4 µM).
In the case of `COc1cccc(CNC(=O)c2cn(Cc3ccc(Cn4ccccc4=O)cc3)nc2N(C)C)c1F`, the kinetic solubility in [2] and in data set [10] was over 0.12 mg/mL each time.
